Results gathered from unrelated publications.
Target: Death-associated protein kinase 3 (DAPK3, Homo sapiens, UniProt O43293)

COc1cc(-c2cc(-c3ccc(N4CCNCC4)cc3)cnc2C)cc(OC)c1OC — inhibition (enzyme activity; inhibitor; 0.1 µM): 1%
CC(C)(C)c1nc(-c2cccc(NS(=O)(=O)c3c(F)cccc3F)c2F)c(-c2ccnc(N)n2)s1 — remaining activity (enzyme activity; inhibitor; radiometric; 1 µM): 54%
N#CC1(c2ccccn2)CCN(Cc2cc(C(=O)N3CCCC3)c(=O)n3ccccc23)CC1 — remaining binding (cell-free assay; competition with immobilised ligand; 1 µM): 86%
O=C1Nc2ccc(Cl)cc2C1=Cc1cc(Cl)c(O)c(Cl)c1 — remaining signal (cell-free assay; 0.5 µM): 82.3%
COc1cc2ncnc(Nc3ccc(Oc4ccccc4)c(C)c3C)c2cc1OC — inhibition (enzyme activity; inhibitor; 1 µM): 1%
Clc1ccc(Nc2nnc(Cc3ccncc3)c3ccccc23)cc1 — remaining signal (cell-free assay; 0.5 µM): 107%
O=C(Nc1cccnn1)N1CCC(=Cc2cccc(Oc3ccc(C(F)(F)F)cn3)c2)CC1 — remaining binding (cell-free assay; competition with immobilised ligand; 1 µM): 79%
CC(C)(O)[C@H]1CC[C@H](Nc2ccc3ncc(-c4cccc(C(F)(F)F)c4)n3n2)CC1 — remaining activity (enzyme activity; inhibitor; 1 µM): 120%
Cc1ccc(C(=O)Nc2ccc(CN3CCN(C)CC3)c(C(F)(F)F)c2)cc1C#Cc1cnc2cccnn12 — remaining activity (enzyme activity; inhibitor; 23.5 nM): 99%
Cc1nc(C2CCN(C(=O)c3ccc(OC(F)(F)F)cc3N)CC2)c2ncc(N3CCN(C)CC3)cc2n1 — remaining binding (cell-free assay; competition with immobilised ligand; 1 µM): 100%
O=C1NC(=O)c2cc(Nc3ccc(F)cc3)c(Nc3ccc(F)cc3)cc21 — remaining signal (cell-free assay; 0.5 µM): 101%
CCCS(=O)(=O)Nc1ccc(F)c(C(=O)c2c[nH]c3ncc(-c4ccc(Cl)cc4)cc23)c1F — inhibition (enzyme activity; inhibitor; 1 µM): < 10%
O=c1nc(-c2ccccn2)sc2ccccc12 — remaining binding (binding; competition with immobilised ligand; 1 µM): 91%
COc1cc2ncnc(Nc3ccc(F)c(Cl)c3)c2cc1OCCCN1CCOCC1 — remaining signal (cell-free assay; 0.5 µM): 95.7%
Cc1sc(C(=O)NC2COC2)cc1-n1cc(NC(=O)Nc2c(F)cccc2Cl)cn1 — remaining activity (enzyme activity; inhibitor; 10 µM): 101%
CNC(=O)c1cc(Oc2ccc(NC(=O)Nc3ccc(Cl)c(C(F)(F)F)c3)cc2)ccn1 — remaining signal (cell-free assay; 0.5 µM): 92.9%
CN1CC(Oc2cnc(C#N)cc2-c2ccn3nc(NC(=O)C4CC4)cc3c2)C1 — inhibition (enzyme activity; inhibitor; 1 µM): 4%
CCCCN(CCCC)C(=O)CN1C[C@H](c2cc(OC)c3c(c2)OCO3)[C@@H](C(=O)O)[C@@H]1CC(C)(C)CCC — remaining binding (cell-free assay; competition with immobilised ligand; 1 µM): 100%
Cc1ccc(Nc2nccc(N(C)c3ccc4c(C)n(C)nc4c3)n2)cc1S(N)(=O)=O — inhibition (enzyme activity; inhibitor; 0.3 µM): -7%
O=S(=O)(NC1CCC(c2cc(F)ccc2F)(S(=O)(=O)c2ccc(Cl)cc2)CC1)C(F)(F)F (centres unmarked) — remaining binding (cell-free assay; competition with immobilised ligand; 1 µM): 97%
Cc1cc(NC(=O)c2cccc3cc(-c4cccc5[nH]nc(N)c45)ccc23)ccc1F — activity vs control (enzyme activity; inhibitor; 0.1 µM): 105%
C[C@H](c1cccc(C#N)c1)n1cc(Cl)cc(C(N)=O)c1=N — remaining binding (cell-free assay; competition with immobilised ligand; 1 µM): 100%
CCCOc1ccc(OC)c(F)c1C(=O)c1ccc(C(=O)N[C@@H]2CNC[C@H]2NC(=O)c2ccc3[nH]ncc3c2)cc1 — remaining activity (enzyme activity; inhibitor; 10 µM): 40%
